Results published in ChEMBL document CHEMBL5715960, “Epigenetic Co-Deregulation of EZH2/TET1 is a Senescence-Countering, Actionable Vulnerability in Triple-Negative Breast Cancer” (Theranostics, 2019).
The source made the active and inactive calls. The calls are words filed in the database; no cut-off is given here.

What was measured:
MDA-MB-436 [1] = assay: Cytotoxicity against human MDA-MB-436 cells upto 0.5 ug/ml; assay type: functional, cell-based; details: dose <= 0.5 µg/ml
MDA-MB-231 [2] = assay: Cytotoxicity against human MDA-MB-231 cells upto 0.5 ug/ml; assay type: functional, cell-based; details: dose <= 0.5 µg/ml
MDA-MB-231 [3] = assay: Antiproliferative activity against human MDA-MB-231 cells assessed as increase in global H3K9me3 expression level by immunoblot analysis; assay type: functional, cell-based
How it was run: (§1)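 Cells exposed to GSK343 at 2 µM (standard level unless stated otherwise), lysed and immunoblotted; α-tubulin and total H3 as loading controls.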

MCF7 = assay: Antiproliferative activity against human MCF7 cells assessed as increase in global H3K9me3 expression level by immunoblot analysis; assay type: toxicity, cell-based; how it was run: as §1
BT-474 = assay: Antiproliferative activity against human BT-474 cells assessed as increase in global H3K9me3 expression level by immunoblot analysis; assay type: toxicity, cell-based; how it was run: as §1
MDA-MB-436 [4] = assay: Antiproliferative activity against human MDA-MB-436 cells assessed as increase in global H3K9me3 expression level by immunoblot analysis; assay type: functional, cell-based; how it was run: as §1

Row | Compound | Activity (MDA-MB-436 [1]) | Activity (MDA-MB-231 [2]) | Activity (MDA-MB-231 [3]) | Activity (MCF7) | Activity (BT-474) | Activity (MDA-MB-436 [4])
1 | COc1cccc2c1C(=O)c1c(O)c3c(c(O)c1C2=O)C[C@@](O)(C(=O)CO)C[C@@H]3O[C@H]1C[C@H](N)[C@H](O)[C@H](C)O1 | inactive | inactive | – | – | – | –
2 | Nc1nccc2c1ncn2[C@@H]1C=C(CO)[C@@H](O)[C@H]1O | – | – | Active | Non-Toxic | Non-Toxic | inactive
